Data as given in paper PMC10441371 (bioRxiv, 2023).
“Also recorded” adds a separate entry of the source. Where a name gives a salt, the structure may show the parent alone. Read-outs that look alike come from different tables or passages of the source.

Assays:
[1] = type: in vivo, Sprague Dawley rats; details: for Levels in liver, mean (SD): wet weight; for Detection in the brain: PCB 52 exposed rats
thyroid hormone receptor = details: ref Kitamura et al., 2005; cited from earlier work
SULT2A1 = details: ref Parker et al., 2018; cited from earlier work
estrogenic activity = details: ref Kitamura et al., 2005; cited from earlier work
[2] = male rats, single IP dose 150 mg/kg BW; ref Parkinson et al., 1983; cited from earlier work
[3] = General toxicity: body and organ weights after IP exposure; type: in vivo, Sprague Dawley rats
Procedure, shortened: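 Rats were female Sprague Dawley, 4–5 weeks old and 75–100 g, acclimated 1 week. Each received a single IP dose of corn oil vehicle or test compound at 1, 10 or 100 mg/kg BW. Body weight was recorded at 5 time points over 3 weeks. After CO2 euthanasia, liver, spleen and thymus were excised; liver weight was adjusted for body weight. Groups were compared by one-way ANOVA with Tukey, p<0.05.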

CYP2B = details: PCB 52 exposure; ref Parkinson et al., 1983; cited from earlier work
[4] = system: dopamine and its metabolites, DOPAL and DOPAC; test: Dopamine and metabolites analysis in striatum; type: in vivo, Sprague Dawley rats; details: different doses of PCB 52 IP, 3 weeks post injection, vs vehicle
Procedure, shortened: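 Female Sprague Dawley rats (4–5 weeks, 75–100 g, acclimated 1 week) got a single IP injection of corn oil or test compound in corn oil at 1, 10 or 100 mg/kg BW. They were euthanized after 3 weeks by CO2 and thoracotomy. Nigrostriatal tissue was homogenized in ice-cold 0.3 M perchloric acid and spun at 10,000 g for 10 min. Supernatant went to capillary HPLC with coulometric detection (guard +350, E1 −150, E2 +200 mV). Values are pmol/mg tissue; ANOVA with Tukey.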

[5] = system: endogenous serum metabolites; test: Targeted metabolomics of serum samples; type: in vivo, Sprague Dawley rats; details: 0 to 100 mg/kg BW IP, 3 weeks
Procedure, shortened: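 In female Sprague Dawley rats, serum was taken 3 weeks after a single IP dose of vehicle or 1–100 mg/kg test compound. Heart blood clotted ≥30 min at room temperature and was spun at 2,500 g (10 min, 4°C). Extracts (solvent:sample 18:1, −20°C 1 h) were methoximated (60°C 1 h), then TMS-derivatized (60°C 30 min). GC-Orbitrap analysis used EI full scan m/z 56.7–850 against a 94-metabolite list. Intensities were total-normalized; data were analyzed by PLS-DA and dose linear regression with Benjamini-Hochberg FDR.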

N27 cell line = details: ref Rodriguez et al., 2018; cited from earlier work
SH-SY5Y cell line = details: ref Rodriguez et al., 2018; cited from earlier work
SULT1E1 = details: ref Parker et al., 2018; cited from earlier work
[6] = 10 mg/kg BW PCB 52 IP, 3 weeks after dosing, N = 3
[7] = 100 mg/kg BW PCB 52 IP, 3 weeks after dosing, N = 5
[8] = 1, 10 or 100 mg/kg BW IP, 3 weeks, body weight-adjusted, vs vehicle
[9] = no dose-response relationship observed

SMILES: Oc1cc(Cl)cc(-c2cc(Cl)ccc2Cl)c1Cl [X1-PCB 52, 2,2’,5,5’-tetrachlorobiphenyl-3-ol]
- Estimated mean level in the serum ([1]; 10 mg/kg BW PCB 52 IP, 3 weeks after dosing): 0.07 ng/kg BW
- Levels in liver, mean (SD) [1, 6]: 0.28 ng/g
- Levels in serum, mean (SD) [1, 7]: 0.69 ng/g
- Levels in liver, mean (SD) [1, 7]: 0.85 ng/g
- Detection in the brain [1]: observed in the brain of one animal
- Detection in adipose tissue ([1]; all other exposure groups (below high dose)): below the LOD
- Detection in adipose tissue ([1]; high-dose group (100 mg/kg BW)): present

SMILES: Oc1cc(Cl)c(-c2cc(Cl)ccc2Cl)cc1Cl [4-OH-PCB 52, 2,5-dichloro-4-(2,5-dichlorophenyl)phenol]
- Affinity for the thyroid hormone receptor (thyroid hormone receptor): low affinity
- Levels in liver, mean (SD) [1, 6]: 0.15 ng/g
- Levels in liver, mean (SD) [1, 7]: 0.57 ng/g
- Detection in the brain [1]: observed in the brain of one animal
- Detection in adipose tissue ([1]; high-dose group (100 mg/kg BW)): detected only in adipose tissue from one animal
- Inhibition of SULT2A1 (SULT2A1): inhibitors
- Estrogenic activity in vitro (estrogenic activity): low estrogenic activity

SMILES: Clc1ccc(Cl)c(-c2cc(Cl)ccc2Cl)c1 [PCB 52, 2,2',5,5'-Tetrachlorobiphenyl]
- Bodyweight-adjusted liver weights vs control [2]: not significantly different
- Effect on bodyweight-adjusted liver weights ([3]; 10 mg/kg BW IP, 3 weeks, vs vehicle group, p < 0.05): significantly smaller; also recorded: significant decrease
- Effect on overall body weight ([3]; 1, 10 or 100 mg/kg BW IP, 3-week study, vs vehicle): did not affect; also recorded: no significant impact
- Effect on spleen weights [3, 8]: did not affect
- Effect on thymus weights [3, 8]: did not affect
- CYP2B enzyme activity in the rat liver (CYP2B): induced
- Ratio of mean PCB 52 tissue levels, 100 mg/kg BW vs 10 mg/kg BW dose group ([1]; brain (lowest ratio)): 2.9
- Ratio of mean PCB 52 tissue levels, 100 mg/kg BW vs 10 mg/kg BW dose group ([1]; highest ratio among tissues, tissue not given): 5.6
- Ratio of mean PCB 52 levels, 10 mg/kg BW vs 1 mg/kg BW dose group ([1]; liver): ~7.0 times
- Ratio of mean PCB 52 levels, 10 mg/kg BW vs 1 mg/kg BW dose group ([1]; serum): approximately 4.0 times
- Presence in tissues investigated (adipose, brain, liver, serum) ([1]; three weeks following the IP injection): present in all tissues investigated
- DOPAC levels in the striatum [4]: no significant differences; also recorded: not significantly different
- DOPAL levels in the striatum [4]: no significant differences; also recorded: not significantly different
- Dopamine levels in the striatum [4]: no significant differences; also recorded: not significantly different
- Serum L-cysteine levels [5]: decreased dose-dependent
- Serum L-histidine levels [5]: dose-dependent increase
- Serum cytosine levels [5]: decreased dose-dependent
- Serum erythrose levels [5]: decreased dose-dependent
- Serum glycine levels [5]: dose-dependent increase
- Serum orotic acid levels [5]: decreased dose-dependent
- Serum sphingosine levels [5]: decreased dose-dependent
- Serum linoleic acid levels [5, 9]: significantly affected
- Serum thymine levels [5, 9]: significantly affected
- Number of significantly altered serum metabolites ([5]; out of the 81 metabolites included, raw p-values < 0.05): 9

SMILES: O=S(=O)(O)Oc1cc(Cl)c(-c2cc(Cl)ccc2Cl)cc1Cl [PCB 52 sulfate]
- Toxicity (N27 cell line): low micromolar range
- Toxicity (SH-SY5Y cell line): low micromolar range
- Inhibition of SULT1E1 (SULT1E1): inhibitor
- Inhibition of SULT2A1 (SULT2A1): inhibitors
